# How the values were obtained:
# Rattus norvegicus = species: Rattus norvegicus; test: Inhibition of 5-LOX-mediated LTB4 production in arachidonic acid-stimulated RBL1 cells at 10 uM preincubated for 2 hrs followed by A23187 induction for 15 mins by LC/MS/MS analysis relative to control
# Method in brief: (§1)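 RBL-1 cells grown in RPMI/10% FBS, plated 9 × 10⁵ cells/well, held 2 h at 37 °C, then given compound for 2 h (screen at 10 μM, then concentration–response in triplicate). Stimulation was 12 μM A23187 for 15 min. Supernatants were extracted with MeOH/0.01% BHT and LTB₄ quantified by UPLC-MS/MS in negative ion mode.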
# [1] = Change in total alpha-tubulin levels in human QBI293 cells at 1 uM after 4 hrs by ELISA relative to control; conditions: qbi293, 4 h
# Homo sapiens = species: Homo sapiens; test: Induction of microtubule stabilization in human QBI293 cells assessed as increase in acetylated tubulin levels at 1 uM after 4 hrs by ELISA relative to control; format: cell-based
# Method in brief: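 QBI-293 cells grown in DMEM/10% FBS at 37 °C, 5% CO2, plated 6 × 10⁵ cells/well overnight, then treated with vehicle or compound (1 and 10 μM) for 4 h. Lysis was in RIPA with protease inhibitors, 1 mM PMSF and 1 μM TSA, followed by 100000g spin for 30 min. Acetylated α-tubulin was measured by ELISA on BCA-quantified supernatant, reported as fold change vs DMSO, at least triplicate, t test.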
# Cyclooxygenase = target: T1, Cyclooxygenase (Rattus norvegicus, UniProt P35355+Q63921); test: Inhibition of COX-mediated PGD2/PGE2 production in arachidonic acid-stimulated RBL1 cells preincubated for 2 hrs followed by A23187 induction for 15 mins by LC/MS/MS analysis
# T1 sequence (P35355 whole entry): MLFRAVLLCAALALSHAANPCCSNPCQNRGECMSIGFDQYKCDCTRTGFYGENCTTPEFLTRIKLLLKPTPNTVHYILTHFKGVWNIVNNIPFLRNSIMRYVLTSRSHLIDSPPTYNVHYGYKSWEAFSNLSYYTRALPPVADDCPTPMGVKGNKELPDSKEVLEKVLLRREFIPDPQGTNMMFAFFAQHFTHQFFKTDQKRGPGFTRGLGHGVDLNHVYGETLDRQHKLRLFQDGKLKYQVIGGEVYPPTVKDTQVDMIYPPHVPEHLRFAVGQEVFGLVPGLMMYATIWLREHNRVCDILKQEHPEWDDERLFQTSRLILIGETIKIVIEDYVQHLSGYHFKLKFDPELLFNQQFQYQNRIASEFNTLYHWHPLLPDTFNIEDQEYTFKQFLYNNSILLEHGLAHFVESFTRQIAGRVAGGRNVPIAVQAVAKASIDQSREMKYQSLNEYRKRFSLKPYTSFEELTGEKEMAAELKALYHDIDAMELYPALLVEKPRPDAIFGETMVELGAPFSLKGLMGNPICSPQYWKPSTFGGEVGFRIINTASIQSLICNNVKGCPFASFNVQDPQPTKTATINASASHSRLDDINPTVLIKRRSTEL
# T1 sequence (Q63921 whole entry): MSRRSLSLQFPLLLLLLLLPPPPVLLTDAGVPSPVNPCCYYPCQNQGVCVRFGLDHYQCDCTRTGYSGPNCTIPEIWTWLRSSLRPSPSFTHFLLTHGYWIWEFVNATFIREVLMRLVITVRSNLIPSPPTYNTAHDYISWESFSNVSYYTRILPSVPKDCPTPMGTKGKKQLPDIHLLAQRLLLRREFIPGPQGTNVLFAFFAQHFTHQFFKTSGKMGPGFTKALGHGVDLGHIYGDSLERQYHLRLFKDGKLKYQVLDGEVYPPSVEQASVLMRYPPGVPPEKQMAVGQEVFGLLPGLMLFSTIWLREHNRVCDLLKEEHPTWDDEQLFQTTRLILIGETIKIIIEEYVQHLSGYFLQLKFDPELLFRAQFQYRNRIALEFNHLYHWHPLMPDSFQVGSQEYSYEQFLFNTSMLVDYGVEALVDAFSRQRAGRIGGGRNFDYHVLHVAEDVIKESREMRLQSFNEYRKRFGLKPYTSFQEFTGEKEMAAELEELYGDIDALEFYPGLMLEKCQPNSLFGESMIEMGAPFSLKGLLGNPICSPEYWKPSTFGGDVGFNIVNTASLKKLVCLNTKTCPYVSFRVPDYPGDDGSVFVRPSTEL
# Method in brief: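 RBL-1 cells in RPMI/10% FBS, 9 × 10⁵ cells/well, held 2 h, then exposed to compound for 2 h at multiple concentrations in triplicate. Stimulation was 12 μM A23187 for 15 min. Eicosanoids were extracted with MeOH/0.01% BHT, and PGD₂ plus PGE₂ measured by UPLC-MS/MS (negative ion, 351 > 315).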
# [2] = Inhibition of 5-LOX-mediated LTB4 production in arachidonic acid-stimulated RBL1 cells preincubated for 2 hrs followed by A23187 induction for 15 mins by LC/MS/MS analysis; conditions: Rattus norvegicus, RBL-1; method in brief: as §1
inhibition (Rattus norvegicus) [%],Compound,Activity [1],further results
< 10,Cc1nc(Cl)c(-c2c(F)cc(F)cc2F)n1-c1ccc(Cl)cc1,Non-Toxic,–
44,Cc1ncn(-c2ccc(Cl)cc2)c1-c1c(F)cccc1F,Non-Toxic,–
46,Fc1cc(F)c(-c2c(Cl)ncn2-c2ccc(Cl)cc2)c(F)c1,Non-Toxic,–
73,Cc1cc(F)c(-c2cnc(Cl)n2-c2ccc(Cl)cc2)c(F)c1,Non-Toxic,–
56,Fc1ccc(F)c(-c2c(Cl)nc(Cl)n2-c2ccc(OC(F)(F)F)cc2)c1F,Non-Toxic,–
88,Fc1ccc(Cl)c(F)c1-c1cnc(Cl)n1-c1ccc(Cl)cc1,–,FC [1]: 0.8
59,Fc1ccc(-c2c(Cl)ncn2-c2ccc(Cl)cc2)cc1,Non-Toxic,–
69,Fc1ccc(F)c(-c2c(Cl)ncn2-c2ccc(Cl)cc2)c1,Non-Toxic,–
< 10,Fc1cc(F)c(-c2c(Cl)ncn2-c2ccc(Cl)nc2)c(F)c1,–,FC [1]: 0.8
84,Cc1cc(F)c(-c2cncn2-c2ccc(Cl)cc2)c(F)c1,Non-Toxic,–
49,Fc1cc(Cl)ccc1-n1c(-c2c(F)cccc2F)cnc1Cl,Non-Toxic,–
45,Cc1ncc(-c2c(F)ccc(F)c2F)n1-c1ccc(Cl)cc1,–,FC [1]: 0.9
< 10,Fc1cccc(F)c1-c1cncn1-c1ccccc1Cl,Non-Toxic,–
63,Cc1cc(F)c(-c2c(Cl)nc(Cl)n2-c2ccc(Cl)cc2)c(F)c1,–,FC [1]: 0.7
90,Fc1cccc(F)c1-c1c(Cl)nc(Cl)n1-c1ccc(Cl)cc1,Non-Toxic,–
61,Fc1cccc(F)c1-c1cnc(Cl)n1-c1ccc(OC(F)(F)F)cc1,Non-Toxic,–
80,Fc1ccc(F)c(-c2cnc(Cl)n2-c2ccc(OC(F)(F)F)cc2)c1F,Non-Toxic,–
55,Fc1cccc(F)c1-c1cncn1-c1ccc(OC(F)(F)F)cc1,Non-Toxic,–
< 10,COc1ccc(-c2cncn2-c2ccc(Cl)cc2)cc1,Non-Toxic,–
51,Cc1nc(C)n(-c2ccc(Cl)cc2)c1-c1c(F)ccc(Cl)c1F,Non-Toxic,–
38,Fc1cccc(F)c1-c1cnc(Cl)n1-c1ccccc1Cl,Non-Toxic,–
48,Fc1cc(F)c(-c2c(Cl)nc(Cl)n2-c2ccc(Cl)cc2)c(F)c1,Non-Toxic,–
57,Fc1ccc(-c2cnc(Cl)n2-c2ccc(Cl)cc2)cc1,Non-Toxic,–
81,CCc1nc(Cl)c(-c2c(F)cccc2F)n1-c1ccc(Cl)cc1,Non-Toxic,fold change (FC) (Homo sapiens): 1.8
81,Fc1cccc(F)c1-c1c(Cl)nc(Cl)n1-c1ccc(OC(F)(F)F)cc1,Non-Toxic,–
< 10,Clc1ccc(-n2c(Cl)nc(Cl)c2-c2ccccc2)cc1,Non-Toxic,–
26,Cc1nc(Cl)c(-c2c(F)cc(F)cc2F)n1-c1ccc(Cl)nc1,Non-Toxic,–

inhibition (Rattus norvegicus) [%],Compound,Activity [1],further results
24,Fc1cc(F)c(-c2cncn2-c2ccc(Cl)cc2)c(F)c1,Non-Toxic,–
< 10,COc1ccc(-c2c(Cl)ncn2-c2ccc(Cl)cc2)cc1,Non-Toxic,–
68,COc1ccc(F)c(-c2cnc(Cl)n2-c2ccc(Cl)cc2)c1F,–,FC [1]: 0.6
25,COc1ccc(-n2cncc2-c2c(F)cc(F)cc2F)cc1,Non-Toxic,–
52,Clc1ccc(-n2c(-c3ccccc3)cnc2Cl)cc1,–,FC [1]: 1.2
58,Cc1nc(Cl)n(-c2ccc(Cl)cc2)c1-c1c(F)ccc(F)c1F,Non-Toxic,–
78,Fc1cccc(F)c1-c1c(Cl)ncn1-c1ccc(OC(F)(F)F)cc1,Non-Toxic,–
42,Cc1nc(Cl)n(-c2ccc(Cl)cc2)c1-c1c(F)cccc1F,Non-Toxic,–
84,Cc1nc(Cl)c(-c2c(F)ccc(Cl)c2F)n1-c1ccc(Cl)cc1,–,fold change (FC) (Homo sapiens): 1.7; FC [1]: 0.6
21,Fc1cccc(F)c1-c1c(Cl)nc(Cl)n1-c1ccccc1Cl,Non-Toxic,–
24,Fc1ccc(F)c(-c2cnc(Cl)n2-c2ccc(Cl)cc2)c1F,Non-Toxic,–
91,COc1ccc(F)c(-c2c(Cl)ncn2-c2ccc(Cl)cc2)c1F,–,FC [1]: 0.8
61,Fc1cc(F)c(-c2cnc(Cl)n2-c2ccc(Cl)cc2)c(F)c1,Non-Toxic,–
52,Fc1ccc(F)c(-c2cncn2-c2ccc(OC(F)(F)F)cc2)c1F,–,FC [1]: 1.2
87,Cc1nc(Cl)c(-c2c(F)cccc2F)n1-c1ccc(Cl)cc1,–,fold change (FC) (Homo sapiens): 2.5; FC [1]: 0.8
16,Clc1ccc(-n2cncc2-c2ccccc2)cc1,Non-Toxic,–
78,COc1ccc(F)c(-c2cncn2-c2ccc(Cl)cc2)c1F,Non-Toxic,–
85,Fc1ccc(F)c(-c2c(Cl)ncn2-c2ccc(OC(F)(F)F)cc2)c1F,Non-Toxic,–
78,Cc1ccc(F)c(-c2c(Cl)ncn2-c2ccc(Cl)cc2)c1F,–,FC [1]: 0.8
58,Fc1cc(-n2c(-c3c(F)ccc(F)c3F)cnc2Cl)ccc1Cl,Non-Toxic,–
14,Fc1cc(Cl)ccc1-n1cnc(Cl)c1-c1c(F)cccc1F,Non-Toxic,–
54,Cc1nc(Cl)n(-c2ccc(Cl)cc2)c1-c1c(F)ccc(Cl)c1F,–,FC [1]: 0.5
< 10,Fc1cccc(F)c1-c1cncn1-c1ccccc1,Non-Toxic,–
–,C[C@H](Nc1c(-c2c(F)cc(F)cc2F)c(Cl)nc2ncnn12)C(F)(F)F,Non-Toxic,fold change (FC) (Homo sapiens): 2.5
56,Fc1cccc(F)c1-c1c(Cl)ncn1-c1ccccc1Cl,Non-Toxic,–
< 10,CC(C)Cc1ccc(C(C)C(=O)O)cc1 (stereo not drawn) [IBUPROFEN],Non-Toxic,–
86,COc1ccc(-n2cnc(Cl)c2-c2c(F)cc(F)cc2F)cc1,Non-Toxic,IC50 (Cyclooxygenase): 2.4 µM; IC50 [2]: 9.7 µM

# — ChEMBL document CHEMBL4014332, “Multitargeted Imidazoles: Potential Therapeutic Leads for Alzheimer's and Other Neurodegenerative Diseases” (J Med Chem, 2017)
